GRIN3A LBD mod – NR3A (human) ligand-binding domain modulation; AID 1259313; Tm shift relative to glycine control, % at 25 µM; NR3A LBD differential scanning fluorimetry, Tm shift; 0% = protein alone, 100% = glycine-bound protein; hit rate 2.5% among 340,000;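 active = melting temperature shift of at least 10% of the positive control shift, at one fixed dose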
PAFAH1B3 inh – inhibitors of human PAFAH1B3. Q15102. inhibition, % at 3.39 µM. hit rate 0.28% among 340,000. recombinant PAFAH1B3, FP-rhodamine probe, fluorescence polarization;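 active = inhibition above the screen-wide average of all tested compounds plus 3 SD, cut at about 25% in these data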
Target sequence (Q15102 whole entry, looked up): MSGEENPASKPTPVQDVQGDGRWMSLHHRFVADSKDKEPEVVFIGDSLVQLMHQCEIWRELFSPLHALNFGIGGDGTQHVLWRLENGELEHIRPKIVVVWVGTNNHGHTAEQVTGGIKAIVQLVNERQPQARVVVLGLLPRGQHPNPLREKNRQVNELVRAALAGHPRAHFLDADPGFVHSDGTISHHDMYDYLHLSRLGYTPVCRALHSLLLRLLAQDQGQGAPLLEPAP
UCH37 DUB inh – inhibitors of human deubiquitinating enzyme UCH37; Q9Y5K5; purified proteasome/UCH37, Ub-AMC cleavage fluorescence; inhibition, % (no concentration beside the values); hit rate 0.33% among 330,000; AID 588478;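 active = mean inhibition over replicate wells above about 20%, limit read from the data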
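Reagent: Ub-AMC substrate; assay system: Proteasome-associated human UCH37 deubiquitinase; controls: no-proteasome and no-compound wells; read-out: % inhibition of Ub-AMC cleavage fluorescence; timing: 30 min preincubation with enzyme, 25 min cleavage at room temperature; signal: AMC fluorescence from Ub-AMC cleavage, excitation 355 nm, emission 460 nm; buffer or medium: Tris-HCl pH 7.4 plus ovalbumin, ATP-MgCl2, DTT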
PAFAH2 FP inh – PAFAH2 (human) inhibition | Q99487 | recombinant PAFAH2, FP-rhodamine activity probe, fluorescence polarization | inhibition, % at 3.39 µM | hit rate 0.99% among 340,000;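 active = inhibition above the mean over all tested compounds plus 3 SD, cut at about 30% in these data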;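 also: inhibitors block probe labeling of enzyme so polarization drops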
pPAFAH inh – pPAFAH (human) enzyme inhibition; Q13093; recombinant pPAFAH, FP-rhodamine probe fluorescence polarization; inhibition, % at 3.39 µM; hit rate 1.5% among 330,000; AID 463082;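 active = inhibition above the mean inhibition across the screen plus 3 SD, cut at about 25% in these data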;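 also: inhibitors block binding of the rhodamine activity-based probe so polarization drops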
Target sequence (Q13093 whole entry, looked up): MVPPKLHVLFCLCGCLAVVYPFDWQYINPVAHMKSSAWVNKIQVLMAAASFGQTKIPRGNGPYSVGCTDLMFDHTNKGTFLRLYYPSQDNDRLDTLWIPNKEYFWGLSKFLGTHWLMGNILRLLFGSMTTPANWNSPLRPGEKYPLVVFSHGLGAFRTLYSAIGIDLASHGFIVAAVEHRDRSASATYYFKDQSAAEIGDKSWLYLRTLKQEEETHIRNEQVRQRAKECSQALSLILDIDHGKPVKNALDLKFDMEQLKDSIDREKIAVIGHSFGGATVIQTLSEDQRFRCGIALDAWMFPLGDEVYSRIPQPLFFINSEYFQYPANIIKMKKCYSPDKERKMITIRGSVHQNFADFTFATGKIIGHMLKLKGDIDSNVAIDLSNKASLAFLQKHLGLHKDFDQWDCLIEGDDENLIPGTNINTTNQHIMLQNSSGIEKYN
PAFAH1B2 inh – PAFAH1B2 (human) inhibition; inhibition, % at 3.39 µM; P68402; AID 492953; recombinant PAFAH1B2, FP-rhodamine activity probe, fluorescence polarization; hit rate 1.2% among 340,000;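 active = inhibition above the mean of all tested compounds plus 3 SD, cut at about 24% in these data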
A number is an active result. In the library only some 4.8% were active in any assay of this set; here they are far more common.

Screening O=[N+]([O-])c1cc(CN2CCCC2)c2cccnc2c1O returned GRIN3A LBD mod inactive, PAFAH1B3 inh inactive, PAFAH2 FP inh 36.0, pPAFAH inh 66.0 and PAFAH1B2 inh inactive.
Cc1ccc(NN=C2CS(=O)(=O)N(C)c3ccsc32)cc1 was read as UCH37 DUB inh inactive.
O=c1nc2sc(=Cc3ccco3)c(=O)n2nc1Cc1ccc(F)cc1 was read as UCH37 DUB inh inactive.
`COc1ccc(-c2csc(NC(=O)c3nc(-c4ccccc4)oc3C)n2)cc1` gave GRIN3A LBD mod inactive, PAFAH1B3 inh inactive, UCH37 DUB inh inactive, PAFAH2 FP inh inactive, pPAFAH inh inactive and PAFAH1B2 inh inactive.
`CC(=O)N[C@@H](Cc1c[nH]c2ccccc12)C(=O)OCC(=O)Nc1ccc2c(c1)OCO2` gave GRIN3A LBD mod 12.3, PAFAH1B3 inh inactive, UCH37 DUB inh inactive, PAFAH2 FP inh inactive and PAFAH1B2 inh inactive.
`CCN(CC)c1ccc2cc(C(N)=O)c(=NNC(=O)c3ccncc3)oc2c1` gave UCH37 DUB inh 21.7.
CCOc1cc(/C=N/N=C2/NC(=O)C(CC(=O)O)S2)ccc1OCc1ccc(Cl)cc1 (centres undefined) was read as GRIN3A LBD mod inactive, PAFAH1B3 inh inactive, PAFAH2 FP inh inactive, pPAFAH inh 25 and PAFAH1B2 inh inactive.
COc1ccccc1N(C)S(=O)(=O)c1ccc(C(=O)OCC(=O)c2c[nH]c3ccccc23)cc1 was read as GRIN3A LBD mod 23.3, PAFAH1B3 inh inactive, UCH37 DUB inh inactive, PAFAH2 FP inh inactive, pPAFAH inh inactive and PAFAH1B2 inh inactive.
Screening COc1ccc(-n2c(SCC(=O)NCC3CCCO3)nc3ccccc32)cc1 (centres undefined) returned GRIN3A LBD mod inactive, PAFAH1B3 inh inactive, UCH37 DUB inh inactive, PAFAH2 FP inh inactive, pPAFAH inh 26 and PAFAH1B2 inh inactive.
`CC1CC(NC(=O)/C=C/C(=O)O)CC(C)(C)C1` (centres undefined) gave GRIN3A LBD mod inactive, PAFAH1B3 inh inactive, UCH37 DUB inh inactive, PAFAH2 FP inh inactive, pPAFAH inh inactive and PAFAH1B2 inh 24.
CCCCCCc1cc2cc(C(=O)Nc3ccccc3)c(=O)oc2cc1O was read as GRIN3A LBD mod 17, PAFAH1B3 inh inactive, UCH37 DUB inh inactive, PAFAH2 FP inh inactive, pPAFAH inh inactive and PAFAH1B2 inh inactive.
For O=S(=O)(NCCSc1ccccn1)c1ccc(Br)cc1 the results were GRIN3A LBD mod inactive, PAFAH1B3 inh inactive, UCH37 DUB inh inactive, PAFAH2 FP inh inactive, pPAFAH inh inactive and PAFAH1B2 inh 25.
`Cc1ccc([N+](=O)[O-])cc1N=Nc1c(-c2ccc([N+](=O)[O-])cc2)[nH]n(C(N)=S)c1=O` gave GRIN3A LBD mod 30, PAFAH1B3 inh inactive, UCH37 DUB inh inactive, PAFAH2 FP inh inactive and PAFAH1B2 inh inactive.
For O=c1cc(-c2ccccc2)nc2cc(-c3ccc(Br)cc3)[nH]n12 the results were GRIN3A LBD mod inactive, PAFAH1B3 inh inactive, UCH37 DUB inh inactive, PAFAH2 FP inh inactive, pPAFAH inh inactive and PAFAH1B2 inh inactive.
For COc1ccc(N=C2NC(=O)/C(=C/c3ccco3)S2)cc1 the results were GRIN3A LBD mod inactive, PAFAH1B3 inh inactive, UCH37 DUB inh inactive, PAFAH2 FP inh inactive, pPAFAH inh inactive and PAFAH1B2 inh inactive.
Screening CC(=O)Nc1cccc(C(=O)NN=Cc2ccccc2F)c1 returned UCH37 DUB inh inactive.
For O=C(NN=Cc1ccc(O)c(O)c1)C1CC1 the results were UCH37 DUB inh inactive.
Screening Nc1c(NCCN2CCOCC2)c2ccccc2oc1=O returned GRIN3A LBD mod inactive, PAFAH1B3 inh inactive, UCH37 DUB inh inactive, PAFAH2 FP inh inactive, pPAFAH inh inactive and PAFAH1B2 inh inactive.
For O=C(O)c1ccc(NS(=O)(=O)c2ccc(Cl)c(C(=O)Nc3ccccc3)c2)cc1 the results were GRIN3A LBD mod inactive, PAFAH1B3 inh inactive, UCH37 DUB inh inactive, PAFAH2 FP inh inactive, pPAFAH inh inactive and PAFAH1B2 inh inactive.
For Cc1ccc2cc(/C=N/NC(=O)c3ccccc3O)c(Cl)nc2c1 the results were GRIN3A LBD mod 19, PAFAH1B3 inh inactive, PAFAH2 FP inh inactive, pPAFAH inh inactive and PAFAH1B2 inh inactive.
Cc1nnc(SCC(=O)Nc2cc(S(=O)(=O)N3CCOCC3)ccc2C)s1 was read as GRIN3A LBD mod inactive, PAFAH1B3 inh inactive, UCH37 DUB inh inactive, PAFAH2 FP inh inactive and PAFAH1B2 inh inactive.
For O=C(N/N=C/c1ccncc1)c1sc2ccccc2c1Cl the results were GRIN3A LBD mod 13, PAFAH1B3 inh inactive, PAFAH2 FP inh inactive, pPAFAH inh inactive and PAFAH1B2 inh inactive.
C=CCNC(=O)c1onc(CSc2cc(C)ccc2C)c1C(=O)O was read as GRIN3A LBD mod inactive, PAFAH1B3 inh inactive, UCH37 DUB inh inactive, PAFAH2 FP inh inactive, pPAFAH inh inactive and PAFAH1B2 inh inactive.
`CC1(c2ccc3ccccc3c2)NC(=O)N(CC(=O)Nc2cccc(S(=O)(=O)N3CCOCC3)c2)C1=O` (centres undefined) gave GRIN3A LBD mod inactive, PAFAH1B3 inh inactive, UCH37 DUB inh inactive, PAFAH2 FP inh inactive, pPAFAH inh 33.3 and PAFAH1B2 inh inactive.
Screening COc1ccc(S(=O)(=O)Nc2ccc(Nc3ccccc3)cc2)cc1 returned GRIN3A LBD mod inactive, UCH37 DUB inh inactive and pPAFAH inh 27.
`O=C(N/N=C/c1ccncc1)c1cc2ccccc2cc1O` gave GRIN3A LBD mod 13, PAFAH1B3 inh inactive, PAFAH2 FP inh inactive and PAFAH1B2 inh inactive.
C[C@H]1CN([C@@H](C)CO)C(=O)c2cccc(NC(=O)Nc3ccc(C(F)(F)F)cc3)c2O[C@@H]1CN(C)S(=O)(=O)c1ccc(Cl)cc1 was read as GRIN3A LBD mod 22.7, PAFAH1B3 inh inactive, UCH37 DUB inh inactive, PAFAH2 FP inh inactive, pPAFAH inh inactive and PAFAH1B2 inh inactive.
For NNC(=O)c1nn(-c2ccccc2)cc1O the results were UCH37 DUB inh inactive and pPAFAH inh 31.
COc1ccc(/C=N/NC(=O)c2ccncc2)cc1CN1CCOCC1 was read as GRIN3A LBD mod 12.2, PAFAH1B3 inh inactive, PAFAH2 FP inh inactive, pPAFAH inh inactive and PAFAH1B2 inh inactive.
For COc1cc(NC(=O)CC(C)=NNC(=O)C(OC)c2ccccc2)c(OC)cc1Cl (centres undefined) the results were UCH37 DUB inh inactive.
Cc1cc(C(=O)N/N=C2\CC(=O)c3ccccc32)c(C)n1-c1ccccc1 was read as GRIN3A LBD mod inactive, PAFAH1B3 inh inactive, PAFAH2 FP inh inactive, pPAFAH inh 31 and PAFAH1B2 inh inactive.
`Cc1ccc(CSCC(=O)NN=Cc2sccc2C)cc1` gave UCH37 DUB inh inactive.
Cc1cc(C)c(C#N)c(Nc2ccc(F)cc2)n1 was read as GRIN3A LBD mod inactive, PAFAH1B3 inh inactive, UCH37 DUB inh inactive, PAFAH2 FP inh inactive, pPAFAH inh inactive and PAFAH1B2 inh inactive.
CN(C)c1ccc(C=Nn2c(-c3ccccc3Br)n[nH]c2=S)cc1 was read as UCH37 DUB inh inactive.
COc1ccc(C=NNC(=O)CNC(=O)c2ccc(S(=O)(=O)N3CCCC3)cc2)c(OC)c1 was read as UCH37 DUB inh inactive.
